Experiments:
[1] = target: Delta-type opioid receptor (Mus musculus) (UniProt P32300); test: Opioid receptor delta 1 antagonistic activity was measured by the displacement of DADLE in the mouse vas deferens at tha concentration of 200 nM; format: functional
How it was run: (§1)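 Mouse vas deferens. Antagonist (nM, as stated on line) incubated with the preparation 15 min before testing. δ agonist [D-Ala2,D-Leu5]enkephalin.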

[2] = target: Mu-type opioid receptor (Cavia porcellus) (UniProt P97266); test: Antagonist potency was determined as the ratio of [antagonist] to (IC50 ratio-1) for Opioid receptor mu 1; format: functional
How it was run: (§2)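 Ke (nM) = [antagonist]/(IC50 ratio − 1). IC50 ratio is agonist IC50 with antagonist over the control IC50 in the same preparation. Antagonist preincubated 15 min. Agonists: DADLE in mouse vas deferens (δ); morphine (μ) and ethylketazocine (κ) in guinea pig ileum. n ≥ 3.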

[3] = target: Kappa-type opioid receptor (Cavia porcellus) (UniProt P41144); test: Opioid receptor kappa antagonistic activity was measured by the displacement of ethylketazocine in the guinea pig ileum at a concentration of 200 nM; format: functional, tissue-based
How it was run: (§3)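 Guinea pig ileum. Antagonist (nM, as stated on line) incubated 15 min before testing. Agonists: morphine (μ) and ethylketazocine (κ).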

[4] = target: Delta-type opioid receptor (Mus musculus) (UniProt P32300); test: Antagonist potency was determined as the ratio of [antagonist] to (IC50 ratio-1) for opioid receptor delta 1; format: functional; how it was run: as §2
[5] = target: Mu-type opioid receptor (Cavia porcellus) (UniProt P97266); test: Opioid receptor mu antagonistic activity was measured by the displacement of morphine in the guinea pig ileum at a concentration of 200 nM; format: functional, tissue-based; how it was run: as §3
[6] = target: Kappa-type opioid receptor (Cavia porcellus) (UniProt P41144); test: Antagonist potency was determined as the ratio of [antagonist] to (IC50 ratio-1) for Opioid receptor kappa 1; format: functional; how it was run: as §2
[7] = target: Delta-type opioid receptor (Mus musculus) (UniProt P32300); test: Opioid receptor delta antagonistic activity was measured by the displacement of DADLE in the mouse vas deferens at tha concentration of 200 nM; format: functional; how it was run: as §1
[8] = target: Opioid receptors; delta & kappa (Homo sapiens) (UniProt P41145+P41143); test: Selectivity ratio was determined from Ke value of Opioid receptor kappa 1 and Opioid receptor delta 1; format: protein assay; settings: Cavia porcellus
How it was run: (§4)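 Ratios of Ke values, μ/δ or κ/δ. Each Ke = [antagonist]/(IC50 ratio − 1). δ from DADLE in mouse vas deferens; μ (morphine) and κ (ethylketazocine) in guinea pig ileum. 15 min antagonist preincubation, n ≥ 3.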

[9] = target: Mu-type opioid receptor (Cavia porcellus) (UniProt P97266); test: Opioid receptor mu 1 antagonistic activity was measured by the displacement of morphine in the guinea pig ileum at a concentration of 200 nM; format: functional, tissue-based; how it was run: as §3
[10] = target: Kappa-type opioid receptor (Cavia porcellus) (UniProt P41144); test: Opioid receptor kappa 1 antagonistic activity was measured by the displacement of ethylketazocine in the guinea pig ileum at a concentration of 200 nM; format: functional, tissue-based; how it was run: as §3
[11] = target: Opioid receptors; mu & delta (Homo sapiens) (UniProt P41143+P35372); test: Selectivity ratio was determined from Ke value of Opioid receptor mu 1 and Opioid receptor delta 1; format: protein assay; settings: Cavia porcellus; how it was run: as §4
[12] = target: Mu-type opioid receptor (Cavia porcellus) (UniProt P97266); settings: Ileum, 200 nM
[13] = target: T1, Kappa-type opioid receptor (Cavia porcellus, UniProt P41144); test: Binding affinity was measured by the displacement of [3H]- EK in guinea pig brain membrane of Opioid receptor kappa 1; format: cell membranes
How it was run: (§5)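 Radioligand displacement from guinea pig brain membranes, modified Werling method. μ sites: [3H]DAMGO. δ sites: [3H]DADLE with 1 μM DAMGO. κ sites: [3H]ethylketazocine with 1 μM DAMGO.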

Mu-type opioid receptor [14] = target: T2, Mu-type opioid receptor (Cavia porcellus, UniProt P97266); test: Binding affinity was measured by the displacement of [3H]- DAMGO in guinea pig brain membrane of Opioid receptor mu 1; format: cell membranes; how it was run: as §5
[15] = target: T1, Kappa-type opioid receptor; test: Binding affinity was measured by the displacement of [3H]- EK in guinea pig brain membrane of opioid receptor kappa; format: cell membranes; how it was run: as §5
Mu-type opioid receptor [16] = target: T2, Mu-type opioid receptor; test: Binding affinity was measured by the displacement of [3H]- DAMGO in guinea pig brain membrane of opioid receptor mu; format: cell membranes; how it was run: as §5
[17] = target: Kappa-type opioid receptor (Cavia porcellus) (UniProt P41144); test: Opioid receptor kappa 1 antagonistic activity was measured by the displacement of ethylketazocine in the guinea pig ileum at a concentration of 100 nM; format: functional, tissue-based; how it was run: as §3
[18] = target: Mu-type opioid receptor (Cavia porcellus) (UniProt P97266); test: Opioid receptor mu 1 antagonistic activity was measured by the displacement of morphine in the guinea pig ileum at a concentration of 100 nM; format: functional, tissue-based; how it was run: as §3
[19] = target: Kappa-type opioid receptor (Cavia porcellus) (UniProt P41144); test: Opioid receptor kappa antagonistic activity was measured by the displacement of ethylketazocine in the guinea pig ileum at a concentration of 100 nM; format: functional, tissue-based; how it was run: as §3
[20] = target: Mu-type opioid receptor (Cavia porcellus) (UniProt P97266); test: Opioid receptor mu antagonistic activity was measured by the displacement of morphine in the guinea pig ileum at a concentration of 100 nM; format: functional, tissue-based; how it was run: as §3
[21] = target: Delta-type opioid receptor (Mus musculus) (UniProt P32300); test: Opioid receptor delta antagonistic activity was measured by the displacement of DADLE in the mouse vas deferens at a concentration of 100 nM; format: functional; how it was run: as §1
[22] = target: Delta-type opioid receptor (Mus musculus) (UniProt P32300); test: Opioid receptor delta 1 antagonistic activity was measured by the displacement of DADLE in the mouse vas deferens at a concentration of 100 nM; format: functional; how it was run: as §1

T2 sequence (P97266 whole entry): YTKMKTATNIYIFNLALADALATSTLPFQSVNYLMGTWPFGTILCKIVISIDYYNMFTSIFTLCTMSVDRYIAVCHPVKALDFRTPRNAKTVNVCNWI
Chain of Mu-type opioid receptor (Cavia porcellus) (P97266 whole entry): as above
Chain of Opioid receptors; mu & delta (Homo sapiens) (P35372 whole entry, looked up): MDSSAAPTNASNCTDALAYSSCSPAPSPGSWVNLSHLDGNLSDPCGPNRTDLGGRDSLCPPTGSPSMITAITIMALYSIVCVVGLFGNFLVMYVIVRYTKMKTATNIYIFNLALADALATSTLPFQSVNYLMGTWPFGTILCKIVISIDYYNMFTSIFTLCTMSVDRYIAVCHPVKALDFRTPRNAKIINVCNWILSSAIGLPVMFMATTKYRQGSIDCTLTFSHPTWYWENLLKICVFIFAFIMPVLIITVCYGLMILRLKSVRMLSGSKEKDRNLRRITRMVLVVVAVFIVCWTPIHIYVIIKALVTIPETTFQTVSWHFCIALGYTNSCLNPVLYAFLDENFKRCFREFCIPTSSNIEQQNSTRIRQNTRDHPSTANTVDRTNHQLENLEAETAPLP
Chain of Opioid receptors; mu & delta (Homo sapiens) (P41143 whole entry, looked up): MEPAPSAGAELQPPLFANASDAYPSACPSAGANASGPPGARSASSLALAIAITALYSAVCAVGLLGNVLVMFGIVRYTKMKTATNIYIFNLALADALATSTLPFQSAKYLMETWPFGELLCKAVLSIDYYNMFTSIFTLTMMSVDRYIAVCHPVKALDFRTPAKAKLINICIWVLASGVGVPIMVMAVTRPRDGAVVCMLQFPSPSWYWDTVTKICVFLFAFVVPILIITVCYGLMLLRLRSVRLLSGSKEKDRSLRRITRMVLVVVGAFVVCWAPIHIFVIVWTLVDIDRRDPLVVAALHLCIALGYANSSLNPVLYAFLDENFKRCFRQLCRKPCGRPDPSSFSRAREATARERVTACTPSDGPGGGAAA
Chain of Delta-type opioid receptor (Mus musculus) (P32300 whole entry): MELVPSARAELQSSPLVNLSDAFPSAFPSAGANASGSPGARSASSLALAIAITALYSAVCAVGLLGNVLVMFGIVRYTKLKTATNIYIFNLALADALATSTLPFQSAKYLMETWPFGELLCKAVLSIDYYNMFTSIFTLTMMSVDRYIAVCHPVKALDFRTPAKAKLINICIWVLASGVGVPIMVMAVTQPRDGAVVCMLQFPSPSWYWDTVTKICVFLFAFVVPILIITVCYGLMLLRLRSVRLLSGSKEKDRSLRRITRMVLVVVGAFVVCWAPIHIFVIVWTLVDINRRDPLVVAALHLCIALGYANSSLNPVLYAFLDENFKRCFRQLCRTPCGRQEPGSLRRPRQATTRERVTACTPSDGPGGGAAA
Chain of Opioid receptors; delta & kappa (Homo sapiens) (P41143 whole entry, looked up): as the sequence (P41143 whole entry, looked up) above
Chain of Opioid receptors; delta & kappa (Homo sapiens) (P41145 whole entry, looked up): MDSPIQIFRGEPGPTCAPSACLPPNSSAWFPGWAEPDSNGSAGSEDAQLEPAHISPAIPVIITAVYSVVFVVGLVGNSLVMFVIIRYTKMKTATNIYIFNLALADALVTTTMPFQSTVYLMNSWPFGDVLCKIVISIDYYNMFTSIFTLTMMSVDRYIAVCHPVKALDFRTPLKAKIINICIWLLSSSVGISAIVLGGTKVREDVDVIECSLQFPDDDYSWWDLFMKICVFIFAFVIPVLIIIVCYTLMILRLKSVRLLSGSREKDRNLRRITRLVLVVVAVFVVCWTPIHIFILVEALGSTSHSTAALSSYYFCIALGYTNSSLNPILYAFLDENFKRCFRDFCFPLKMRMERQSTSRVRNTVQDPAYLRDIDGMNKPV
Chain of Kappa-type opioid receptor (Cavia porcellus) (P41144 whole entry): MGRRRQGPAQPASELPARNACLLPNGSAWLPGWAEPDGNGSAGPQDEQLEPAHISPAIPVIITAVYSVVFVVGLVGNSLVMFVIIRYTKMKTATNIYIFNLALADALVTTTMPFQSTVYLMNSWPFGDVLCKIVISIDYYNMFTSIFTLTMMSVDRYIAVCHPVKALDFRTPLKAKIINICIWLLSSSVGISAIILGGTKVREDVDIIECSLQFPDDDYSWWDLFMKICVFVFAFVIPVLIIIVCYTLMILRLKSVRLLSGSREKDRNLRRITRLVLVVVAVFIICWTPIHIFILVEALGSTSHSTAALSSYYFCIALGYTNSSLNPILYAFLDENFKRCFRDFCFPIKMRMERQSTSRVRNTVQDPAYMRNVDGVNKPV
T1 sequence (P41144 whole entry): as above

Row | SMILES | IC50 ratio [1] | Ke [2] [nM] | IC50 ratio [3] | Ke [4] [nM] | Ke [6] [nM] | IC50 ratio [7] | Selectivity ratio [8] | IC50 ratio [9] | IC50 ratio [10] | Selectivity ratio [11] | Ki [13] [nM] | Ki (Mu-type opioid receptor [14]) [nM] | Ki [15] [nM] | Ki (Mu-type opioid receptor [16]) [nM] | IC50 ratio [17] | IC50 ratio [18] | IC50 ratio [19] | IC50 ratio [20] | also measured
1 | O=[N+]([O-])c1ccc2[nH]c3c(c2c1)C[C@@]1(O)[C@H]2Cc4ccc(O)c5c4[C@@]1(CCN2CC1CC1)[C@H]3O5 | 2.4 | > 230 | 1.2 | 146 | > 870 | 2.4 | > 5.6 | 1.9 | 1.2 | > 1.6 | – | – | – | – | – | – | – | – | IC50 ratio [5]: 1.9
2 | Oc1ccc2c3c1O[C@H]1c4[nH]c5ccc(F)cc5c4C[C@@]4(O)[C@@H](C2)N(CC2CC2)CC[C@]314 | 104 | 49 | 6.3 | 1.9 | 38 | 104 | 19 | 5.1 | 6.3 | 25 | 15 | 1.7 | 15 | 1.7 | – | – | – | – | IC50 ratio [12]: 5.1
3 | Cc1ccc2[nH]c3c(c2c1)C[C@@]1(O)[C@H]2Cc4ccc(O)c5c4[C@@]1(CCN2CC1CC1)[C@H]3O5 | 55.4 | > 167 | – | 3.7 | > 250 | 55.4 | > 68 | – | – | > 45 | – | – | – | – | 1.4 | 1.6 | 1.4 | 1.6 | –
4 | Oc1ccc2c3c1O[C@H]1c4[nH]c5c(Br)cccc5c4C[C@@]4(O)[C@@H](C2)N(CC2CC2)CC[C@]314 | – | 83 | – | 1.2 | > 143 | – | > 121 | – | – | 71 | 333 | 29 | 333 | 29 | 1.7 | 2.2 | 1.7 | 2.2 | IC50 ratio [21]: 85; IC50 ratio [22]: 85
5 | COc1ccc2[nH]c3c(c2c1)C[C@@]1(O)[C@H]2Cc4ccc(O)c5c4[C@@]1(CCN2CC1CC1)[C@H]3O5 | 53 | > 63 | – | 3.8 | 12 | 53 | 3.2 | – | – | > 16 | – | – | – | – | 9.2 | 2.6 | 9.2 | 2.6 | –
